In brackets after ≈: the same amount, converted by molar mass.
Experiments:
Format in all cases: functional
[1] = tested on: Mycobacterium tuberculosis; assay: In vitro activity against Mycobacterium. tuberculosis (strain type-BUR)at pH 6.6
In short: (§1)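 Twofold serial dilutions (200–3.12 µg/mL) in 7H10 agar with 10% OADC enrichment at pH 6.6, in compartmented plates. Plates were stored at 4 °C and used within 24–48 h. A no-drug compartment served as control for each isolate. Plates were incubated for 4 weeks at 37 °C. MIC was the lowest concentration giving 99% (2 log) growth inhibition.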

[2] = tested on: Mycobacterium tuberculosis; assay: In vitro activity against Mycobacterium. tuberculosis (strain type-ATCC 35828)at pH 6.6; in short: as §1
Mycobacterium kansasii [3] = assay: In vitro activity against Mycobacterium. kansasii (strain type-SWK).at pH 6.6
In short: (§2)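 MIC for pyrazinamide-resistant isolate SWK by agar dilution in Middlebrook 7H10 with 10% OADC at pH 6.6. Serial 2-fold dilutions run 200–3.12 µg/mL in compartmented plates prepared 24–48 h in advance and stored at 4 °C. A drug-free control is included. Plates were held at 37 °C for 4 weeks. The endpoint is 99% (2 log) inhibition of growth.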

[4] = tested on: Mycobacterium tuberculosis; assay: In vitro activity against Mycobacterium. tuberculosis (strain type-BUR)at pH 5.8
Mycobacterium kansasii [5] = assay: In vitro activity against Mycobacterium. kansasii (strain type-SWK).at pH 5.8
In short: (§3)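 Pyrazinamide-resistant isolate SWK tested on Middlebrook 7H10 agar plus 10% OADC adjusted to pH 5.8. Compartmented plates hold 2-fold dilutions from 200 to 3.12 µg/mL, prepared 24–48 h before use and kept at 4 °C, with a drug-free compartment. Incubation was 37 °C for 4 weeks. MIC is the lowest level causing 99% (2 log) growth inhibition.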

[6] = tested on: Mycobacterium tuberculosis; assay: In vitro activity against Mycobacterium. tuberculosis (strain type-H37Rv) at pH 5.8
[7] = tested on: Mycobacterium tuberculosis; assay: In vitro activity against Mycobacterium. tuberculosis (strain type-H37Rv) at pH 6.6
[8] = tested on: Mycobacterium tuberculosis; assay: In vitro activity against Mycobacterium. tuberculosis (strain type-ATCC 35828)at pH 5.8
In short: (§4)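 Middlebrook 7H10 agar plus 10% OADC at pH 5.8 in compartmented plates, with serial twofold dilutions from 200 to 3.12 µg/mL. Plates were prepared 24–48 h before use and stored at 4 °C. A drug-free compartment was included per isolate. Incubation was 37 °C for 4 weeks. MIC was the lowest level producing 99% (2 log) inhibition of growth.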

[9] = tested on: Mycobacterium tuberculosis; assay: In vitro inhibitory activity against Mycobacterium tuberculosis (strain type-BUR) at pH 5.8; in short: as §4
[10] = tested on: Mycobacterium tuberculosis; assay: In vitro inhibitory activity against Mycobacterium tuberculosis (strain type-ATCC 35828) at pH 6.6; in short: as §1
[11] = tested on: Mycobacterium tuberculosis; assay: In vitro inhibitory activity against Mycobacterium tuberculosis (strain type-ATCC 35828) at pH 5.8; in short: as §4
Mycobacterium kansasii [12] = assay: In vitro inhibitory activity against Mycobacterium kansasii (strain type-SWK) at pH 6.6; in short: as §2
[13] = tested on: Mycobacterium tuberculosis; assay: In vitro inhibitory activity against Mycobacterium tuberculosis (strain type-H37Rv) at pH 6.6; settings: Mycobacterium tuberculosis; read-out: MIC
[14] = tested on: Mycobacterium tuberculosis; assay: In vitro inhibitory activity against Mycobacterium tuberculosis (strain type-BUR) at pH 6.6; in short: as §1
[15] = tested on: Mycobacterium tuberculosis; assay: In vitro inhibitory activity against Mycobacterium tuberculosis (strain type-H37Rv) at pH 5.8; in short: as §4
Mycobacterium kansasii [16] = assay: In vitro inhibitory activity against Mycobacterium kansasii (strain type-SWK) at pH 5.8; in short: as §3
[17] = tested on: Mycobacterium tuberculosis; assay: In vitro activity against Mycobacterium strain ATCC 35828 (Mycobacterium tuberculosis)
In short: (§5)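 Agar dilution in compartmented plates of Middlebrook 7H10 agar with 10% OADC, adjusted to pH 5.8 or pH 6.6. Twofold compound dilutions spanned 200–3.12 µg/mL. Plates were made 24–48 h ahead and held at 4 °C. MIC (µg/mL) was the lowest concentration giving 99% (2 log) growth inhibition.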

[18] = tested on: Mycobacterium tuberculosis; assay: In vitro activity against Mycobacterium strain BAK (Mycobacterium tuberculosis)
[19] = tested on: Mycobacterium tuberculosis; assay: In vitro activity against Mycobacterium strain BUR (Mycobacterium tuberculosis); in short: as §5
[20] = tested on: Mycobacterium tuberculosis; assay: In vitro activity against Mycobacterium strain CES (Mycobacterium tuberculosis); in short: as §5
[21] = tested on: Mycobacterium tuberculosis; assay: In vitro activity against Mycobacterium strain DOL (Mycobacterium tuberculosis); settings: Mycobacterium tuberculosis; read-out: MIC
[22] = tested on: Mycobacterium tuberculosis; assay: In vitro activity against Mycobacterium strain DOU (Mycobacterium tuberculosis); in short: as §5
Mycobacterium kansasii [23] = assay: In vitro activity against Mycobacterium. kansasii (strain type-SWK)at pH 6.6; in short: as §2
[24] = tested on: Mycobacterium tuberculosis; assay: In vitro activity against Mycobacterium strain GLA (Mycobacterium tuberculosis)
Mycobacterium kansasii [25] = assay: In vitro activity against Mycobacterium. kansasii (strain type-SWK)at pH 5.8; in short: as §3
Mycobacterium kansasii [26] = assay: In vitro activity against Mycobacterium strain SWK (Mycobacterium kansasii)
In short: (§6)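 Agar dilution MIC against pyrazinamide-resistant clinical isolates on Middlebrook 7H10 agar with 10% OADC at pH 5.8 or pH 6.6. Serial 2-fold dilutions span 200–3.12 µg/mL in compartmented plates made 24–48 h ahead and stored at 4 °C. Each isolate has a drug-free control. Plates were incubated at 37 °C for 4 weeks. MIC is the lowest concentration giving 99% (2 log) growth inhibition.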

[27] = tested on: Mycobacterium tuberculosis; assay: In vitro activity against Mycobacterium strain ING (Mycobacterium tuberculosis); in short: as §5
[28] = tested on: Mycobacterium tuberculosis; assay: In vitro activity against Mycobacterium strain LEL (Mycobacterium tuberculosis)
[29] = tested on: Mycobacterium tuberculosis; assay: In vitro activity against Mycobacterium strain MCQ (Mycobacterium tuberculosis); in short: as §5
[30] = tested on: Mycobacterium tuberculosis; assay: In vitro activity against Mycobacterium strain SMA (Mycobacterium tuberculosis); settings: Mycobacterium tuberculosis; read-out: MIC
[31] = tested on: Mycobacterium tuberculosis; assay: In vitro activity against Mycobacterium strain WOO (Mycobacterium tuberculosis); in short: as §5
[32] = tested on: Mycobacterium tuberculosis; assay: In vitro activity against Mycobacterium strain DUB (Mycobacterium tuberculosis); settings: Mycobacterium tuberculosis; read-out: MIC
Mycobacterium kansasii [33] = assay: In vitro activity against Mycobacterium strain SCH (Mycobacterium kansasii); in short: as §6
Mycobacterium kansasii [34] = assay: In vitro activity against Mycobacterium. kansasii (strain type-SWK) […]
[35] = Mycobacterium tuberculosis, read-out: MIC

O=C(OCCBr)c1cnccn1
MIC [1]: > 200 µg/mL | MIC [2]: > 200 µg/mL | MIC (Mycobacterium kansasii [3]): > 200 µg/mL

O=C(Oc1ccc([N+](=O)[O-])cc1)c1cnccn1
MIC [4, 35]: 12.5 µg/mL (≈ 51 µM) | MIC [2]: 200 µg/mL (≈ 816 µM) | MIC (Mycobacterium kansasii [5]): 25 µg/mL (≈ 102 µM) | MIC (Mycobacterium kansasii [3]): 200 µg/mL (≈ 816 µM) | MIC [6, 35]: 12.5 µg/mL (≈ 51 µM) | MIC [7, 35]: 50 µg/mL (≈ 204 µM) | MIC [8]: 25 µg/mL (≈ 102 µM)

O=C(O)c1cnccn1 [PYRAZINOIC ACID]
MIC [9]: 50 µg/mL (≈ 403 µM) | MIC [10]: > 200 µg/mL | MIC [11]: 100 µg/mL (≈ 806 µM) | MIC (Mycobacterium kansasii [12]): > 200 µg/mL | MIC [13]: 200 µg/mL (≈ 1610 µM) | MIC [14]: > 200 µg/mL | MIC [15]: 50 µg/mL (≈ 403 µM) | MIC (Mycobacterium kansasii [16]): > 200 µg/mL

Cc1ccc(OC(=O)c2cnccn2)cc1
MIC [17]: 12.5 µg/mL (≈ 58.4 µM) | MIC [18]: 12.5 µg/mL (≈ 58.4 µM) | MIC [19]: 12.5 µg/mL (≈ 58.4 µM) | MIC [4]: 12.5 µg/mL (≈ 58.4 µM) | MIC [1]: 100 µg/mL (≈ 467 µM) | MIC [20]: 12.5 µg/mL (≈ 58.4 µM) | MIC [21]: 6.25 µg/mL (≈ 29.2 µM) | MIC [22]: 12.5 µg/mL (≈ 58.4 µM) | MIC [2]: 200 µg/mL (≈ 934 µM) | MIC (Mycobacterium kansasii [23]): 200 µg/mL (≈ 934 µM) | MIC [24]: 6.25 µg/mL (≈ 29.2 µM) | MIC (Mycobacterium kansasii [25]): 12.5 µg/mL (≈ 58.4 µM) | MIC (Mycobacterium kansasii [26]): 12.5 µg/mL (≈ 58.4 µM) | MIC [6]: 12.5 µg/mL (≈ 58.4 µM) | MIC [7]: 25 µg/mL (≈ 117 µM) | MIC [27]: 25 µg/mL (≈ 117 µM) | MIC [28]: 12.5 µg/mL (≈ 58.4 µM) | MIC [29]: 6.25 µg/mL (≈ 29.2 µM) | MIC [30]: 25 µg/mL (≈ 117 µM) | MIC [31]: 25 µg/mL (≈ 117 µM) | MIC [8]: 12.5 µg/mL (≈ 58.4 µM) | MIC [32]: 25 µg/mL (≈ 117 µM) | MIC (Mycobacterium kansasii [33]): 12.5 µg/mL (≈ 58.4 µM)

CCCOC(=O)c1cnccn1
MIC [17]: 6.25 µg/mL (≈ 37.6 µM) | MIC [18, 35]: < 3.12 µg/mL | MIC [19]: < 3.12 µg/mL | MIC [4, 35]: < 3.12 µg/mL | MIC [20]: < 3.12 µg/mL | MIC [21]: < 3.12 µg/mL | MIC [22]: < 3.12 µg/mL | MIC [2]: 25 µg/mL (≈ 150 µM) | MIC (Mycobacterium kansasii [5]): < 3.12 µg/mL | MIC (Mycobacterium kansasii [3]): 12.5 µg/mL (≈ 75.2 µM) | MIC [24]: 6.25 µg/mL (≈ 37.6 µM) | MIC (Mycobacterium kansasii [26]): 6.25 µg/mL (≈ 37.6 µM) | MIC [6, 35]: < 3.12 µg/mL | MIC [7]: 25 µg/mL (≈ 150 µM) | MIC [27]: < 3.12 µg/mL | MIC [28, 35]: 6.25 µg/mL (≈ 37.6 µM) | MIC [29]: < 3.12 µg/mL | MIC [30]: < 3.12 µg/mL | MIC [8]: 6.25 µg/mL (≈ 37.6 µM) | MIC [32]: < 3.12 µg/mL | MIC (Mycobacterium kansasii [33]): 12.5 µg/mL (≈ 75.2 µM)

O=C(Oc1c(F)c(F)c(F)c(F)c1F)c1cnccn1
MIC [2]: 100 µg/mL (≈ 345 µM) | MIC (Mycobacterium kansasii [5]): 25 µg/mL (≈ 86.2 µM) | MIC (Mycobacterium kansasii [3]): > 200 µg/mL | MIC [6, 35]: 12.5 µg/mL (≈ 43.1 µM) | MIC [7, 35]: 100 µg/mL (≈ 345 µM) | MIC [8]: 12.5 µg/mL (≈ 43.1 µM)

O=C(OCCCl)c1cnccn1
MIC [4, 35]: 6.25 µg/mL (≈ 33.5 µM) | MIC (Mycobacterium kansasii [34]): 25 µg/mL (≈ 134 µM) | MIC [8]: 25 µg/mL (≈ 134 µM)

From ChEMBL document CHEMBL1125418, “Antimycobacterial activity of a series of pyrazinoic acid esters” (1992)
